Source: ChEMBL document CHEMBL1800017, “Resorcylic acid lactones with cytotoxic and NF-κB inhibitory activities and their structure-activity relationships” (J Nat Prod, 2011)
Activity calls are given as the source filed them. No cut-off for these calls is given here.

What was measured:
MCF7 = assay: Cytotoxicity against human MCF7 cells after 72 hrs by MTS assay; type: functional, cell-based; conditions: MCF7, 72 h
In short: (§1)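 Continuous 72 h exposure with MTS read-out. IC50 is the concentration reducing cellular proliferation by 50% relative to untreated controls.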

NCI-H460 = assay: Cytotoxicity against human H460 cells after 72 hrs by MTS assay; type: functional, cell-based; in short: as §1
SF-268 = assay: Cytotoxicity against human SF268 cells after 72 hrs by MTS assay; type: functional, cell-based; in short: as §1
HT-29 [1] = assay: Cytotoxicity against human HT-29 cells after 72 hrs by MTS assay; type: functional, cell-based; conditions: HT-29, 72 h
In short: (§2)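 Cells were grown in RPMI 1640 with 10% FBS, penicillin and streptomycin. They were plated at 2500 (HT-29) or 5000 (MDA-MB-435) cells/well and preincubated 16 h at 37 °C in 5% CO2. Test substance was added at final 25, 5, 1, 0.2 and 0.04 µg/mL for 72 h. Read-out was MTS. IC50 is the concentration giving 50% reduction in proliferation versus untreated controls.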

MDA-MB-435 = assay: Cytotoxicity against human MDA-MB-435 cells after 72 hrs by MTS assay; type: functional, cell-based; conditions: MDA-MB-435, 72 h; in short: as §2
Staphylococcus aureus = assay: Antimicrobial activity against Staphylococcus aureus by agar plate diffusion assay; type: functional
In short: (§3)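 Agar plate diffusion. Overnight cultures of each organism were seeded into molten LB or Middlebrook 7H9 medium with 1% glycerol and 1.5% agar, held at 50 °C, and poured as plates. Samples in 10 µL MeOH were spotted onto the surface and tested up to 500 µg/mL. Positive controls were penicillin G, novobiocin and streptomycin. Plates were incubated overnight at 37 °C.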

[2] = tested on: Mycolicibacterium smegmatis; assay: Antimicrobial activity against Mycobacterium smegmatis by agar plate diffusion assay; type: functional; in short: as §3
Transcription factor p65 = Transcription factor p65 (Homo sapiens, UniProt Q04206); assay: Inhibition of NFkappa p65 isolated from nuclear extract of human HeLa cells by ELISA; type: cell-free
Escherichia coli [3] = assay: Antimicrobial activity against Escherichia coli by agar plate diffusion assay; type: functional; in short: as §3
Bacillus subtilis = assay: Antimicrobial activity against Bacillus subtilis by agar plate diffusion assay; type: functional; in short: as §3
HT-29 [4] = assay: Inhibition of mitochondrial membrane potential in human HT-29 cells using JC1 dye staining by fluorescence plate reader assay; type: functional, cell-based
In short: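 HT-29 cells exposed to a range of test concentrations, then loaded with JC-1 dye and washed to remove unbound stain. Fluorescence read for monomers (ex 485/em 530 nm, apoptotic) and aggregates (ex 560/em 595 nm, healthy). Staurosporine positive control. Triplicate measurements, at least two independent experiments; IC50 reported.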

Escherichia coli [5] = assay: Antimicrobial activity against Escherichia coli at 100 ug/mL by agar plate diffusion assay; type: functional, organism-based
In short: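 Agar plate diffusion: overnight E. coli culture seeded into molten LB or Middlebrook 7H9 medium with 1% glycerol and 1.5% agar, held at 50 °C, then poured as assay plates. Samples dissolved in 10 µL MeOH were applied to the plate surface, and controls were treated the same way. Plates were incubated overnight at 37 °C.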

Chain of Transcription factor p65 (Q04206 whole entry, the tested form may be a part): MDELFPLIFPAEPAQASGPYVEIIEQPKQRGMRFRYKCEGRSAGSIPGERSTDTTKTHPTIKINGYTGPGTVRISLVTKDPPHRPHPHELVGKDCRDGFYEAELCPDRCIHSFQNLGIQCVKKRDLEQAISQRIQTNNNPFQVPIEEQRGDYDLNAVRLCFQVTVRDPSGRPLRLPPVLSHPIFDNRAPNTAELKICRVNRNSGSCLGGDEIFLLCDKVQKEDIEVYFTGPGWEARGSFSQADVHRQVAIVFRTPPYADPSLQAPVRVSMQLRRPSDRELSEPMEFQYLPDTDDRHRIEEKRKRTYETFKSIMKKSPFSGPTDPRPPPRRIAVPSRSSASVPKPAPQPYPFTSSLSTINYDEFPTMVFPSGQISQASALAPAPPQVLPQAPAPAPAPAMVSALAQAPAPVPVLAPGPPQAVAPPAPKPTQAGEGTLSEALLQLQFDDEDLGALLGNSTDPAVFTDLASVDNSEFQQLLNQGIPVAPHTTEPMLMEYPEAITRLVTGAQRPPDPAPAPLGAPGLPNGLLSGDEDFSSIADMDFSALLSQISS

Work on C[C@H]1CCC[C@@H](O)CCCCCc2cc(O)cc(O)c2C(=O)O1 (stereo in doubt; 10) [TALERANOL] yielded an IC50 (MCF7) greater than 25 µM, an IC50 (NCI-H460; Homo sapiens, NCI-H460, 72 h) of 15.4 µM and an IC50 (SF-268; Homo sapiens, SF-268, 72 h) greater than 50 µM.
C[C@H]1CCC[C@@H](O)CCCCCc2cc(O)cc(O)c2C(=O)O1 (stereo in doubt; 12) [TALERANOL] was tested, and the IC50 (NCI-H460; nci-h460) was 9.5 µM and the IC50 (SF-268; sf-268) was greater than 25 µM.
With C[C@H]1CCCC(=O)CCCCCc2cc(O)cc(O)c2C(=O)O1 [ZEARALANONE] the IC50 (MCF7) was greater than 25 µM, the IC50 (NCI-H460; Homo sapiens, NCI-H460, 72 h) was greater than 25 µM and the IC50 (SF-268; Homo sapiens, SF-268, 72 h) was greater than 50 µM.
Compound COc1cc(O)c2c(c1)/C=C/C[C@H](O)[C@H](O)C(=O)/C=C/C[C@H](C)OC2=O has an IC50 (HT-29 [1]) of 4.4 µM, an IC50 (MCF7) of 4.9 µM and an IC50 (SF-268; Homo sapiens, SF-268, 72 h) of 5.6 µM. It also gave an IC50 (MDA-MB-435) of 5.5 µM, an MIC (Staphylococcus aureus) greater than 500 µg/mL and an MIC [2] greater than 500 µg/mL. For the same compound, the IC50 (Transcription factor p65) was 11.5 µM.
C[C@H]1C/C=C\C(=O)[C@@H](O)[C@@H](O)C/C=C/c2cc(O)cc(O)c2C(=O)O1 was tested, and the IC50 (HT-29 [1]) was 11.5 µM, the IC50 (MCF7) was 10.3 µM and the IC50 (NCI-H460; Homo sapiens, NCI-H460, 72 h) was 4.1 µM. It also gave an IC50 (SF-268; Homo sapiens, SF-268, 72 h) of 8.9 µM, an IC50 (MDA-MB-435) of 15.8 µM and an MIC (Escherichia coli [3]) greater than 500 µg/mL. It also gave an MIC (Staphylococcus aureus) greater than 500 µg/mL, an MIC [2] greater than 500 µg/mL and an MIC (Bacillus subtilis) greater than 500 µg/mL. It also gave an IC50 (Transcription factor p65) of 0.75 µM.
C[C@H]1CCCC(=O)CCC/C=C/c2cc(O)cc(O)c2C(=O)O1 [ZEARALENONE] showed an IC50 (MCF7) greater than 25 µM, an IC50 (NCI-H460; Homo sapiens, NCI-H460, 72 h) greater than 25 µM and an IC50 (SF-268; Homo sapiens, SF-268, 72 h) greater than 50 µM.
Work on COc1cc(O)c2c(c1)/C=C/C[C@H](O)[C@H](O)[C@@H](O)/C=C/C[C@H](C)OC2=O [ZEAENOL] yielded an IC50 (HT-29 [1]) greater than 25 µM, an IC50 (MCF7) greater than 100 µM and an IC50 (NCI-H460; Homo sapiens, NCI-H460, 72 h) greater than 100 µM. For the same compound, the IC50 (SF-268; Homo sapiens, SF-268, 72 h) was greater than 100 µM, the IC50 (MDA-MB-435) was greater than 25 µM and the MIC (Escherichia coli [3]) was greater than 500 µg/mL. For the same compound, the MIC [2] was greater than 500 µg/mL and the IC50 (Transcription factor p65) was greater than 50 µM.
In the case of COc1cc(O)c2c(c1)[C@H]1O[C@@H]1C[C@H](O)[C@H](O)C(=O)/C=C\C[C@H](C)OC2=O [HYPOTHEMYCIN], the IC50 (MCF7) is reported as 16.3 µM, the IC50 (NCI-H460; Homo sapiens, NCI-H460, 72 h) is reported as 4.3 µM and the IC50 (SF-268; Homo sapiens, SF-268, 72 h) is reported as 12.7 µM.
CN[C@@H]1C[C@H]2O[C@@](C)([C@@H]1OC)n1c3ccccc3c3c4c(c5c6ccccc6n2c5c31)C(=O)NC4 [STAUROSPORINE] gave an IC50 (HT-29 [4]) of 0.0025 µM.
COc1cc(O)c2c(c1)/C=C/C[C@H](O)[C@H](O)[C@H](O)/C=C/C[C@H](C)OC2=O showed an IC50 (HT-29 [1]) greater than 25 µM, an IC50 (MCF7) greater than 100 µM and an IC50 (NCI-H460; Homo sapiens, NCI-H460, 72 h) greater than 100 µM. For the same compound, the IC50 (SF-268; Homo sapiens, SF-268, 72 h) was greater than 100 µM, the IC50 (MDA-MB-435) was greater than 25 µM and the MIC (Staphylococcus aureus) was greater than 500 µg/mL. For the same compound, the MIC [2] was greater than 500 µg/mL, the MIC (Bacillus subtilis) was greater than 500 µg/mL and the IC50 (Transcription factor p65) was greater than 50 µM.
COc1cc(O)c2c(c1)/C=C/C[C@H](O)[C@H](O)C(=O)/C=C\C[C@H](C)OC2=O showed an IC50 (HT-29 [1]) of 3.6 µM, an IC50 (MCF7) of 3.8 µM and an IC50 (NCI-H460; Homo sapiens, NCI-H460, 72 h) of 1.2 µM. It also gave an IC50 (SF-268; Homo sapiens, SF-268, 72 h) of 5.1 µM, an IC50 (MDA-MB-435) of 3.3 µM and an MIC (Escherichia coli [3]) greater than 500 µg/mL. It also gave an MIC [2] greater than 500 µg/mL, an MIC (Bacillus subtilis) greater than 500 µg/mL and an IC50 (Transcription factor p65) of 0.25 µM.
COc1cc(O)c2c(c1)/C=C/C[C@H](O)[C@H](O)C(=O)CCC[C@H](C)OC2=O showed an IC50 (HT-29 [1]) greater than 50 µM, an IC50 (MCF7) greater than 50 µM and an IC50 (NCI-H460; Homo sapiens, NCI-H460, 72 h) greater than 25 µM. For the same compound, the IC50 (SF-268; Homo sapiens, SF-268, 72 h) was greater than 50 µM, the IC50 (MDA-MB-435) was greater than 50 µM and the MIC (Escherichia coli [3]) was greater than 500 µg/mL. For the same compound, the MIC (Staphylococcus aureus) was greater than 500 µg/mL, the MIC [2] was greater than 500 µg/mL and the MIC (Bacillus subtilis) was greater than 500 µg/mL. It also gave an IC50 (Transcription factor p65) greater than 50 µM.
CC1(C)S[C@@H]2[C@H](NC(=O)Cc3ccccc3)C(=O)N2[C@H]1C(=O)O was tested, and the inhibition (Escherichia coli [5]) was “Active”.
COC(=O)[C@H]1[C@@H](O)[C@@]2(O)c3c(OC)cc(O[C@@H]4O[C@@H]([C@H](O)CO)CO[C@H]4OC)cc3O[C@@]2(c2ccc(OC)cc2)[C@@H]1c1ccccc1 [SILVESTROL] gave an IC50 (HT-29 [1]) of 0.004 µM and an IC50 (MDA-MB-435) of 0.006 µM.
CC[C@@]1(O)C(=O)OCc2c1cc1n(c2=O)Cc2cc3ccccc3nc2-1 [CAMPTOTHECIN] was tested, and the IC50 (MCF7) was 0.07 µM, the IC50 (NCI-H460; Homo sapiens, NCI-H460, 72 h) was less than 0.01 µM and the IC50 (SF-268; Homo sapiens, SF-268, 72 h) was 0.04 µM.
For C[C@H]1CCC[C@H](O)CCCCCc2cc(O)cc(O)c2C(=O)O1 [ZERANOL], the IC50 (MCF7) was greater than 50 µM, the IC50 (NCI-H460; Homo sapiens, NCI-H460, 72 h) was greater than 50 µM and the IC50 (SF-268; Homo sapiens, SF-268, 72 h) was greater than 50 µM.
